Series [1] can be described thus: Cytotoxicity against human HepG2 cells after 24 hrs by MTT assay. To be noted: read-out: LD50. It counts as cell-based. An outline of the steps:
(§1)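 Trypsinized cells seeded at 5 × 10³/well and allowed to adhere 18 h. Compounds added at varied concentrations for 24 h. MTT then added for 3 h, formazan dissolved in DMSO, absorbance read at 570 and 630 nm. Viability taken as % of untreated control after background subtraction, and LD50 derived.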
On the technique in general: Formazan colour is commonly taken as a measure of viable cells.

A short description of series [2]: Cytotoxicity against african green monkey BGMK cells after 24 hrs by MTT assay. To be noted: chlorocebus aethiops, read-out: LD50. It counts as cell-based. In outline:
as §1

Another series deals with Plasmodium falciparum. Description: Antimalarial activity against chloroquine resistant, mefloquine sensitive Plasmodium falciparum W2 infected in human erythrocytes by [3H]-hypoxanthine incorporation assay. The class given is functional, organism-based.

SMILES strings stand for the structures. Values after ≈ are worked out from the molar mass of the structure shown.

As to `Cc1ccc(S(=O)(=O)N[C@@H](Cc2ccccc2)[C@H](O)CSc2ccccn2)cc1`, the CC50 at 24 h was determined as 191 µg/mL (≈ 446 µM) in series [1] and 192 µg/mL (≈ 448 µM) in series [2]. The IC50 in the series with Plasmodium falciparum was over 50 µg/mL.
For `O=S(=O)(N[C@@H](Cc1ccccc1)[C@H](O)CSc1ncccn1)c1ccc(Br)cc1` the same measures were 101 µg/mL (≈ 204 µM), 99 µg/mL (≈ 200 µM) and 25 µg/mL (≈ 50.6 µM).
Consider `CC(C)(C)OC(=O)N[C@@H](Cc1ccccc1)[C@H](O)CSc1ncccn1`, for which the CC50 at 24 h in series [1] stood at 197 µg/mL (≈ 525 µM); in series [2] it was 170 µg/mL (≈ 453 µM). In the series on Plasmodium falciparum, this compound came in with a concentration for half-maximal inhibition (IC50) of over 50 µg/mL.
`O=[N+]([O-])c1ccc(S(=O)(=O)N[C@@H](Cc2ccccc2)[C@H](O)CSc2ccccn2)cc1`: the CC50 at 24 h in series [1] and in series [2] was over 200 µg/mL each time. The compound also displayed a concentration for half-maximal inhibition (IC50) in the series with Plasmodium falciparum of over 50 µg/mL.
`O=[N+]([O-])c1ccc(S(=O)(=O)N[C@@H](Cc2ccccc2)[C@H](O)CSc2ncccn2)cc1`: the CC50 at 24 h in series [1] and in series [2] was over 200 µg/mL each time. In addition, 15 µg/mL (≈ 32.6 µM) corresponded to half-maximal inhibition in the series with Plasmodium falciparum (IC50).
For `CC(C)(C)OC(=O)N[C@@H](Cc1ccccc1)[C@H](O)CSc1ccccn1`, the CC50 at 24 h in series [1] and in series [2] was over 200 µg/mL throughout. The same compound registered a half-inhibitory concentration (IC50) with Plasmodium falciparum of 31.7 µg/mL (≈ 84.6 µM).

The IC50 is the concentration that gives 50% inhibition.

Source of the values: ChEMBL document CHEMBL1909555, “Synthesis and antimalarial activity of thioetherhydroxyethylsulfonamides, potential aspartyl protease inhibitors, Part 3” (Eur J Med Chem, 2011).
